Active and inactive are the calls of the source. The calls are words filed in the database; no cut-off is given here.

Test [1] relates to K562. Briefly: Cytotoxicity against human K562 cells after 72 hrs by MTT assay. In kind it is functional, cell-based. Particulars: for IC50: K562, 72 h. In outline:
(§1)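 Cells grown in MEM with 10% fetal calf serum, penicillin and streptomycin at 37 °C, 5% CO2. Exponentially growing cells seeded in quadruplicate at 5 × 10³ per well and left 24 h before compounds (DMSO stocks) were added. After 72 h exposure, MTT added for 4 h at 37 °C, formazan dissolved in DMSO, read at 570 nm. IC50 read graphically from dose–response curves.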

The nature of test [2]: Cytotoxicity against human HO8910 cells after 72 hrs by MTT assay. Conditions: HO-8910, 72 h. In kind it is functional, cell-based. In a few lines: as §1
Test [3] deals with CNE. The experiment in a line: Cytotoxicity against human CNE cells after 72 hrs by MTT assay. In kind it is functional, cell-based. In outline: as §1
Test [4] can be described thus: Cytotoxicity against human Bel7404 cells after 72 hrs by MTT assay. Conditions: BEL-7404, 72 h. In kind it is functional, cell-based. In outline:
as §1

Test [5] in a line: Cytotoxicity against human LS 174T cells after 72 hrs by MTT assay. In kind it is functional, cell-based. Conditions: LS174T. In outline: as §1
For test [6], the system named is PC-3. The experiment in a line: Cytotoxicity against human PC3 cells after 72 hrs by MTT assay. In kind it is functional, cell-based. Conditions: PC-3, 72 h. In outline: as §1
Test [7] relates to A549. Briefly: Cytotoxicity against human A549 cells after 72 hrs by MTT assay. In kind it is functional, cell-based. Conditions: A549, 72 h. In a few lines: as §1
Test [8] concerns HeLa. Briefly: Cytotoxicity against human HeLa cells after 72 hrs by MTT assay. In kind it is functional, cell-based. In a few lines:
as §1

Test [9] concerns KB. The experiment in a line: Cytotoxicity against human KB cells after 72 hrs by MTT assay. In kind it is functional, cell-based. In outline: as §1
Test [10] relates to BGC-823. Briefly: Cytotoxicity against human BGC823 cells after 72 hrs by MTT assay. In kind it is functional, cell-based. Conditions: BGC-823, 72 h. In outline:
as §1

Test [11] in a line: Cytotoxicity against human ECA109 cells after 72 hrs by MTT assay. Conditions: ECa-109, 72 h. In kind it is functional, cell-based. In outline: as §1
The subject of test [12] is HL-60. Briefly: Cytotoxicity against human HL60 cells after 72 hrs by MTT assay. In kind it is functional, cell-based. Particulars: HL-60, 72 h. In a few lines: as §1
For test [13], the system named is K562. The experiment in a line: Induction of apoptosis in human K562 cells using Annexin V/PI staining at 2 uM after 72 hrs by flow cytometry relative to control (reference value: 5.45%). In kind it is functional.
Test [14] has as its system K562. Briefly: Cytotoxicity against human K562 cells at up to 8 uM by MTT assay. In kind it is functional, cell-based. Conditions: TDE = time-dependent effect. In outline:
(§2)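 K562 cells grown in MEM with 10% fetal calf serum at 37 °C, 5% CO2, seeded in quadruplicate at 5 × 10³ per well. After 24 h, exposed to a range of concentrations for 48 or 72 h. MTT added for 4 h, formazan dissolved in DMSO, read at 570 nm. Viability expressed as % of untreated control, mean S.D. of at least three independent experiments.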

For test [15], the system named is K562. Briefly: Induction of apoptosis in human K562 cells assessed as increase of Bax/Bcl-2 ratio after 48 hrs by Western blotting. In kind it is functional, cell-based. In a few lines:
(§3)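 K562 cells treated for 48 h at the indicated concentrations, then lysed in Tris-HCl pH 7.5/NaCl buffer with protease inhibitors. Protein measured by Lowry assay. 40 µg total protein run on SDS–PAGE and blotted to PVDF. Probed overnight at 4 °C with anti-caspase-3, anti-Bax, anti-Bcl-2 and anti-β-actin, with HRP secondary and chemiluminescence. Bands quantified by densitometry, at least three independent experiments.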

Test [16] has as its system K562. Briefly: Induction of apoptosis in human K562 cells using Annexin V/PI staining at 8 uM after 72 hrs by flow cytometry relative to control (reference value: 5.45%). In kind it is functional.
In test [17] the test system is K562. The experiment in a line: Induction of apoptosis in human K562 cells using Annexin V/PI staining at 8 uM after 48 hrs by flow cytometry relative to control (reference value: 4.17%). In kind it is functional.
Test [18] concerns K562. Briefly: Induction of apoptosis in human K562 cells using Annexin V/PI staining at 0.5 uM after 72 hrs by flow cytometry relative to control (reference value: 5.45%). In kind it is functional.
Test [19] relates to K562. The experiment in a line: Cytotoxicity against human K562 cells assessed as reduction of cell viability at 8 uM after 72 hrs by MTT assay relative to control. In kind it is functional. In outline:
as §2

Test [20] relates to K562. Briefly: Induction of apoptosis in human K562 cells using Annexin V/PI staining at 2 uM after 48 hrs by flow cytometry relative to control (reference value: 4.17%). In kind it is functional.
The test system of test [21] is K562. The experiment in a line: Induction of apoptosis in human K562 cells assessed as up-regulation of caspase 3 expression at up to 8 uM after 48 hrs by Western blotting. In kind it is functional, cell-based. In a few lines: as §3
In test [22] the test system is K562. Briefly: Induction of apoptosis in human K562 cells using Annexin V/PI staining at 0.5 uM after 48 hrs by flow cytometry relative to control (reference value: 4.17%). In kind it is functional.

`COCOc1ccc(/C=C/C(=O)NCCc2c[nH]c3ccccc23)cc1OCOC`: the half-maximal inhibitory concentration (IC50) in test [1] is 195 µM; in test [2], greater than 200 µM; in test [3] it was greater than 200 µM; in test [4], greater than 200 µM; in test [5], 165 µM; in [6], 157 µM. Further, the IC50 is greater than 200 µM in [7]; greater than 200 µM in [8]; greater than 200 µM in test [9]; 143 µM in test [10]; 154 µM in test [11]; greater than 200 µM in [12].
Consider `O=C(/C=C/c1ccccc1)N1CCN(Cc2ccc(Cl)c(Cl)c2)CC1`, for which the IC50 is 14.1 µM in test [1]; 45.4 µM in [2]; greater than 200 µM in [3]; 44.8 µM in test [4]; 34.1 µM in test [5]; 12.8 µM in [6]. Moreover, the IC50 in [7] was 173 µM; in test [8], 73.9 µM; in test [9] it was 20.7 µM; in [10], 31.2 µM; in test [11], 17 µM; in [12], 82.6 µM.
Turning to `COc1ccc(/C=C/C(=O)NCCN2CCOCC2)cc1OC`, the IC50 in test [1], in test [2], in [3], in test [4], in test [5] and in [6] was greater than 200 µM each time. For the same compound, the IC50 in test [7], in [8], in test [9], in test [10], in test [11] and in test [12] was greater than 200 µM in each case.
Regarding `O=C(/C=C/C(=O)N1CCN(Cc2ccc(Cl)c(Cl)c2)CC1)c1ccccc1`, the half-maximal inhibitory concentration (IC50) in test [1] was greater than 200 µM; in test [2] it was greater than 200 µM; in test [3], greater than 200 µM; in [4], 67.1 µM; in [5] it was 67.2 µM; in test [6] it was greater than 200 µM. Also, the IC50 turned out to be 139 µM in test [7]; 84.8 µM in test [8]; 103 µM in [9]; 78.8 µM in test [10]; 103 µM in test [11]; 99.4 µM in [12].
With `CCOc1ccc(COc2c(OC)cc(/C=C/C(=O)N3CCN(Cc4ccc(Cl)c(Cl)c4)CC3)cc2OC)cc1`, the Activity in test [13] was 17.82%; in test [14], “tde”; in test [1], “Dose-dependent effect”; in [15] it was “Dose-dependent effect”; in [16], 20.38%; in test [17], 14.83%. The Activity in test [18] is on record as 13.71%; in [19], 37.9%; in [20] it was 10.95%; in test [22], 8.26%. The IC50 was 1.7 µM in test [1]; greater than 200 µM in test [2]; greater than 200 µM in [3]; 2 µM in test [4]; greater than 200 µM in test [5]; greater than 200 µM in test [6]. Moreover, the IC50 was 63.4 µM in test [7]; greater than 200 µM in [8]; 0.2 µM in test [9]; greater than 200 µM in test [10]; 1.1 µM in test [11]; greater than 200 µM in test [12]. For the same compound, in [21], the outcome was Active.
As to `O=C(/C=C/c1ccc(O)c(O)c1)NCCN1CCOCC1`, the IC50 in test [1], in [2], in test [3], in test [4], in [5] and in test [6] was greater than 200 µM in each case. Moreover, the IC50 in test [7], in [8], in test [9], in test [10], in test [11] and in test [12] was greater than 200 µM throughout.
Take `COc1ccc(/C=C/C(=O)NCCc2c[nH]c3ccccc23)cc1OC`: the IC50 in test [1], in test [2], in test [3], in [4], in [5] and in [6] was greater than 200 µM each time. The IC50 in [7], in test [8], in test [9], in [10], in test [11] and in test [12] was greater than 200 µM in each case.
With `O=C(/C=C/c1ccc(O)c(O)c1)NCCc1c[nH]c2ccccc12`, the IC50 in test [1] was greater than 200 µM; in test [2] it was greater than 200 µM; in test [3], greater than 200 µM; in test [4], greater than 200 µM; in [5] it was 8.4 µM; in test [6], greater than 200 µM. Moreover, the IC50 was greater than 200 µM in [7]; 2.7 µM in [8]; 85.7 µM in test [9]; greater than 200 µM in test [10]; greater than 200 µM in [11]; 124 µM in [12].
Regarding `COCOc1ccc(/C=C/C(=O)N2CCN(Cc3ccc(Cl)c(Cl)c3)CC2)cc1OCOC`, the IC50 in test [1] is 19.3 µM; in [2], 69.7 µM; in test [3] it was greater than 200 µM; in test [4], greater than 200 µM; in test [5], 139 µM; in test [6], 7.4 µM. The half-inhibitory concentration (IC50) in [7] worked out at 107 µM; in test [8] it was 29.1 µM; in test [9] it was 3.7 µM; in test [10], 64.4 µM; in test [11], 7.4 µM; in test [12], 31 µM.
`O=C(/C=C/c1ccc(O)c(O)c1)N1CCN(Cc2ccc(Cl)c(Cl)c2)CC1`: the IC50 in test [1] is greater than 200 µM; in [2], greater than 200 µM; in test [3], greater than 200 µM; in test [4] it was greater than 200 µM; in [5] it was 50.4 µM; in test [6] it was greater than 200 µM. Moreover, the IC50 was greater than 200 µM in test [7]; greater than 200 µM in test [8]; greater than 200 µM in test [9]; greater than 200 µM in test [10]; greater than 200 µM in [11]; 165 µM in test [12].
Take `O=C(/C=C/c1ccc(O)c(O)c1)OCCc1ccccc1` [CAFFEIC ACID PHENETHYL ESTER]: the IC50 in test [1] is 46 µM; in [2] it was 25.5 µM; in test [3], 54 µM; in test [4], 14.5 µM; in test [5] it was 9.9 µM; in [6], 91 µM. In addition, the IC50 in test [7] came out at 26.8 µM; in test [8] it was 8.8 µM; in [9] it was 45.2 µM; in test [10], 19.3 µM; in test [11] it was 42.6 µM; in test [12], 9.8 µM.
Turning to `COCOc1ccc(/C=C/C(=O)NCCN2CCOCC2)cc1OCOC`, the IC50 in test [1], in test [2], in [3], in test [4], in [5] and in [6] was greater than 200 µM throughout. Besides, the IC50 in test [7], in test [8], in test [9], in test [10], in [11] and in test [12] was greater than 200 µM each time.

(Values after ChEMBL document CHEMBL1221279, “Synthesis, biological evaluation, and structure-activity relationship study of novel cytotoxic aza-caffeic acid derivatives” (Bioorg Med Chem, 2010).)
